High-throughput results: PubChem BioAssay, The Scripps Research Institute Molecular Screening Center
Only some compounds are listed: those with a hit (about 3% of all), similar ones and a draw of the others.
5-HT1A blocker = blocks the human serotonin 5-HT1a receptor | P08908 | CHO 5-HT1a Ga15 NFAT-bla reporter, antagonist mode | inhibition, % at 10 µM | actives 0.68% (n = 62,000);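 active = inhibition above the mean of all tested compounds plus 3 SD, cut at about 43% in these data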;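 note: receptor stimulated by 5-CT agonist at 100 nM near EC80; beta-lactamase reporter measured by ratiometric fluorescence of a cleavable substrate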
S1P3 ag = activates the human S1P3 receptor; S1P3 NFAT-BLA reporter cells, agonism, FRET ratio; relative to 1 µM S1P, basal subtracted; actives 0.1% (n = 60,000); Q99500; AID 373; activation, % at 4.5 µM;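 active = activation above the screen-wide mean plus 3 SD, cut at about 4.5% in these data, passing the limit was not always enough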
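Measure – % activation relative to 1 µM S1P (100%), per plate · System – stable CHO line with human S1P3, Gα16, NFAT-BLA reporter · Timing – cells plated overnight, compound 4 h 37 °C, substrate 2 h RT · Technique – fluorescent BLA substrate, ex 405 nm, em 460/535 nm ratio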
S1P1 ag-PAM = activates or potentiates agonism at human S1P1 receptor. S1P1 CRE-bla cells, forskolin, beta-lactamase FRET, potentiator mode; S1P1 agonist co-added at EC20, 2 nM; 100% = saturating reference agonist, 0% = basal. activation, % at 9.5 µM. actives 0.57% (n = 56,000). P21453;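 active = activation above a cutoff set at the mean activation of all tested compounds plus 3 SD, cut at about 54% in these data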;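 note: forskolin at 4 µM as EC80 and the EC20 agonist is SEW2871; 100% = SEW2871 at its EC100 plus forskolin at EC80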
5HT1E ag = activates the human 5-HT1E serotonin receptor; actives 0.69% (n = 65,000); activation, % at 6 µM; CHO 5-HT1E Ga15 NFAT-bla reporter, FRET; 0% DMSO wells, 100% control agonist wells;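 active = activation above a set limit, the screen-wide mean activation plus 3 SD, cut at about 8.5% in these data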;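 note: 100% = positive control agonist at 1 µM giving full maximal response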
Target sequence (P28566 whole entry, looked up): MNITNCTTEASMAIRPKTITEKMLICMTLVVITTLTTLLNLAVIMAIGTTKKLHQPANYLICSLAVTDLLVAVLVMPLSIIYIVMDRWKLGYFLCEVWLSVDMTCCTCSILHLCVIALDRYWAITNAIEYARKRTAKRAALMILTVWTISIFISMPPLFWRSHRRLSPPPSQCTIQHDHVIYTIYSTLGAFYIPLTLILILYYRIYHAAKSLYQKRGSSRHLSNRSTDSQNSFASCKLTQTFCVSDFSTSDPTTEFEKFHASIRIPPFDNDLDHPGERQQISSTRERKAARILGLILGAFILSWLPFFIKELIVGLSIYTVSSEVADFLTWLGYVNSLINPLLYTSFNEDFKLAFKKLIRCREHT
5HT1a ag = activates the human 5-HT1a serotonin receptor. actives 0.56% (n = 65,000). P08908. activation, % at 10 µM. CHO 5-HT1a Ga15 NFAT-bla reporter, FRET ratio; 0% basal, 100% maximal reference agonist. AID 567;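 active = activation above the screen-wide mean activation plus 3 SD, cut at about 19% in these data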;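 note: 0% = DMSO wells and 100% = 5-CT at EC100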
HTR1E antagonist = 5-HT1E (human) receptor antagonism. P28566. CHO 5-HT1E Ga15 NFAT-bla reporter, FRET, antagonist. inhibition, % at 6 µM. actives 0.99% (n = 65,000). AID 571;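 active = inhibition above a set limit, the mean inhibition across every tested compound plus 3 SD, cut at about 29% in these data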;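 note: signal is the 460 over 535 nm emission ratio of beta-lactamase substrate; 0% = agonist plus DMSO wells and 100% = wells without agonist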
An asterisk follows results filed as active; · = not tested or not shown.

SMILES | 5-HT1A blocker | S1P3 ag | S1P1 ag-PAM | 5HT1E ag | 5HT1a ag | HTR1E antagonist
CC(C)Oc1cccc(C(=O)Nc2ccccc2N2CCOCC2)c1 | 4 | -1 | 11 | -1 | 1 | 32*
COc1ccccc1N1CCN(CC(=O)c2ccc3ccn(C(C)=O)c3c2)CC1 | 15 | -1 | 16 | 30* | 8 | 8
CC(C)(C)C1CCC2(CC1)C(C#N)=C(SCC(=O)Nc1ccccc1)NC(=O)C2C#N (stereo not given) | · | -4 | 79* | 1 | 9 | 8
CC1CCCCC1n1c(=S)[nH]c2ccccc2c1=O (stereo not given) | -8 | · | · | 11* | 2 | 5
Brc1cccc(-c2nnc(SCc3nc4ccccc4[nH]3)o2)c1 | 8 | -2 | 2 | 0 | -1 | 29*
O=S(=O)(C/C(=C/CO)S(=O)(=O)c1ccccc1)c1ccccc1 | 92* | -2 | 82* | 0 | -1 | 106*
COCCn1c(N)c(C(=O)OCc2ccccc2)c2nc3ccccc3nc21 | -30 | 0 | -32 | 2 | 1 | 6
OCCCc1nc2n(n1)C(c1ccccc1)C=C(c1ccccc1)N2 (stereo not given) | 0 | 0 | -7 | 0 | -2 | 30*
Cc1ccc(C)n1NC(=O)c1ccc(Cl)cc1Cl | 18 | 0 | 7 | -1 | -1 | 2
Clc1ccc(CSc2nnc(-c3ccncc3)o2)cc1 | 5 | 3 | 97* | 0 | 1 | 5
c1ccc2c(c1)oc1c(NCc3ccc4c(c3)OCO4)ncnc12 | 12 | 0 | 90* | 1 | 0 | -3
O=C1c2ccccc2C(O)(Cc2ccccc2)N1C1CCCCC1 (stereo not given) | 26 | 0 | · | 0 | 2 | -4
O=C(NC1CCCC1)C1C2C=CC3(CN(Cc4cccs4)C(=O)C13)O2 (stereo not given) | -5 | 0 | 4 | 2 | 1 | 0
O=C(c1cc(-c2ccccc2)on1)N1CCN(C(=O)c2ccco2)CC1 | 7 | 0 | -26 | 0 | -4 | -3
COC(=O)CCCCC(=O)C1C(=O)CC(C)(C)C(C(=O)OC)C1=O (stereo not given) | 4 | 0 | · | 2 | 24* | -2
COc1cccc(-c2nc3ccc(O)cc3c(=O)o2)c1 | -2 | 0 | · | -1 | -1 | -6
COc1cc2c(cc1OC)-c1cc(NC3CCCCCCC3)nc(=O)n1CC2 | 29 | 1 | -20 | 0 | 2 | 52*
O=C(O)C1CC(=O)N(c2ccc(OCc3c(F)cccc3Cl)cc2)C1 (stereo not given) | 4 | -1 | -10 | -1 | -1 | 12
COc1ccc(C(O)C(CN2CCOCC2)c2ccccc2)cc1F (stereo not given) | -7 | 0 | -4 | 0 | 0 | -1
[O-][n+]1onc2c1CCc1c-2nn(-c2ccccc2Cl)[n+]1[O-] | 60* | -2 | 29 | 0 | -5 | 34*
CC1=C(C(=O)OCc2ccc3c(c2)OCO3)C(c2ccc(Cl)cc2)NC(=O)N1 (stereo not given) | 50* | -2 | 113* | 0 | 0 | 43*
O=C(O)C1CCCCC1C(=O)NCCc1c[nH]c2ccccc12 (stereo not given) | -6 | 0 | 12 | 99* | 22* | 14
CCn1c(SCc2nc(CC(=O)Nc3ccccc3OC)no2)nnc1-c1cccs1 | 1 | -1 | 25 | 0 | -1 | 0
Cn1c(=O)oc2cc(S(=O)(=O)NCCN3CCCCCC3)ccc21 | 4 | 0 | -19 | 0 | -2 | -2
O=C(OC(C(=O)NC1CCCC1)c1ccccc1F)c1ccco1 (stereo not given) | 12 | 0 | -16 | 0 | 156* | -6
SMILES | 5-HT1A blocker | S1P3 ag | S1P1 ag-PAM | 5HT1E ag | 5HT1a ag | HTR1E antagonist
CCCCC(=O)NCCNc1nc2c(c(=O)n(C)c(=O)n2C)n1Cc1ccccc1 | -18 | 0 | 1 | 2 | -1 | -8
CC1CCc2nn(CC(=O)NC3CCCC3)cc2C1 (stereo not given) | -13 | 0 | -7 | 0 | 40* | -8
NC(=O)c1ccc(OCC(F)(F)C(F)(F)C(F)(F)C(F)(F)C(F)(F)C(F)F)cc1 | 17 | -1 | 63* | -2 | -2 | 9
COc1cc(C2Nc3cccc4cccc(c34)N2)cc(OC)c1OC(C)=O | · | -1 | -10 | -1 | -3 | -1
COc1cccc(C(=O)OCn2nnc3ccccc3c2=O)c1OC | 14 | -1 | -17 | 0 | 0 | 33*
O=C(CCCN1Cc2ccccc2C1)c1ccc(F)cc1 | 27 | -2 | -4 | 1 | 22* | 1
[O-][N+]1=c2ccc(Nc3ccccc3)cc2=NC12CCCCC2 | 55* | -2 | 34 | 0 | -3 | 30*
CCOC(=O)c1ccc(N=c2sc(C(=O)OC)cc(=O)n2Cc2ccco2)cc1 | 30 | -1 | 31 | 0 | -2 | 12
Cc1nc2ncnn2c(Nc2ccc3c(c2)OCCO3)c1C | 7 | 0 | 13 | 0 | -1 | 4
CCN(CC)S(=O)(=O)c1ccc2c(c1)c(=O)c(C(=O)NCCN(C)CCc1ccccc1)cn2C | 5 | 0 | 29 | 0 | -3 | -2
CC1CC(N(C(=O)c2ccco2)c2ccccc2)c2ccccc2N1 (stereo not given) | 10 | 1 | 6 | 16* | -1 | -6
CC(C)[C@H](NC(=O)C1(c2ccccc2)CCN(C(=O)OC(C)(C)C)CC1)C(=O)O | 13 | 0 | 15 | -1 | -1 | 3
COc1ccccc1N=c1scc(-c2ccc3c(c2)NC(=O)CO3)n1CC1CCCO1 (stereo not given) | 6 | 1 | 8 | 0 | 1 | -2
Oc1c(C(Nc2ccccn2)c2ccccn2)ccc2cccnc12 (stereo not given) | 48* | 0 | 12 | 0 | -2 | 43*
Nc1c(C(=O)NCCN2CCOCC2)c2nc3ccccc3nc2n1CCc1ccccc1 | -41 | 7.9* | -97 | 6 | 24* | -12
Cn1cc(/C=N/n2cnc3scc(-c4ccc(Cl)cc4)c3c2=O)c2ccccc21 | 71* | -2 | -17 | -1 | -5 | 83*
O=S(=O)(c1ccccc1)N1CCN(C2CCCCCCC2)CC1 | 7 | -1 | · | 33* | 1 | -1
CCOc1nc(-c2ccc(C)cc2)ccc1-c1noc(-c2cccnc2)n1 | 4 | -1 | -13 | 0 | -5 | 2
COc1ccc(CNC(=O)CCc2nc(-c3ccccc3F)no2)c(OC)c1 | 3 | -1 | -17 | -1 | -2 | 4
NC(=O)c1ccc(C2SCC(=O)N2Cc2ccccc2)cc1 (stereo not given) | -4 | 1 | -14 | 0 | -1 | 3
CCOC(=O)C1=C(C)NC(=O)NC1c1ccc2c(c1)OCCO2 (stereo not given) | 8 | 0 | 9 | 0 | -4 | -3
Nc1c(C(=O)NCCN2CCOCC2)c2nc3ccccc3nc2n1-c1ccc2c(c1)OCO2 | 4 | 0 | -13 | 1 | 5 | -1
